Laboratory results reported in article PMC10321171 (Virulence, 2023).
≈ marks a conversion by molar mass, not a printed value.

Tests used:
C. albicans YEM30 [1] = assay: Drug resistance development test; type: cell-based, Candida albicans
C. albicans YEM30 [2] = assay: G. mellonella-C. albicans infection model; type: in vivo, Galleria mellonella; conditions: 2 μg/larva, 2 h after infection
Summary of the method: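 Larvae were infected with 10 μL YEM30 (2 × 10^5 CFU/mL) into the last right foreleg. After 2 h they were injected with 10 μL of test compound (2 μg/larva), fluconazole (2 μg/larva) or PBS, then kept at 37°C in the dark. Death was no response to slight contact; survival was scored daily for 5 days (log-rank test). For fungal burden (40 larvae/group), six larvae/day were homogenized in PBS, serially diluted and plated on YPD.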

C. albicans [3] = assay: Determination of MIC by broth microdilution; type: cell-based; conditions: Candida albicans, read-out: MICs, strain YEM30, wild-type strain
C. albicans [4] = conditions: subinhibitory concentrations; cited from earlier work

SMILES	MIC (C. albicans YEM30 [1]; Candida albicans, YEM30, read-out: MIC value after consecutive treatment)	drug resistance development (C. albicans YEM30 [1]; YEM30, consecutive treatment with 1/2 MIC, up to 40 days)	fungal burden vs control group (C. albicans YEM30 [2])	survival rate of infected larvae (C. albicans YEM30 [2]; 5 days)	MIC (C. albicans [3])	farnesol levels compared to untreated cells (C. albicans [4])
OC(Cn1cncn1)(Cn1cncn1)c1ccc(F)cc1F [FLC, Fluconazole]	8 µg/mL (≈ 26.1 µM)	developed drug resistance after being treated with 1/2 MIC of FLC for 5 days	greatly reduced the fungal burden	73%	1 µg/mL (≈ 3.27 µM)	
C/C=C/CCCC/C=C/CCCCC(=O)O[C@@H]1[C@@H](O)[C@@]2(CCC(C)C(O)C(C)C/C=C/c3ccccc3)O[C@H](C(=O)O)[C@@](O)(C(=O)O)[C@]1(C(=O)O)O2 (stereo partly drawn) [zaragozic acid B]						8–10 folds
